Laboratory results taken from PubChem BioAssay AID651938 (NMMLSC, 2012).

Molecular target: Fluorogen activating protein scFv HL1.1-TO1 (AM2.2, synthetic construct)
Assay: competition with TO1-2p for soluble AM2.2 – biochemical, soluble FAP, fluorescence competition, artefact control for beta2AR internalization ligand project, dose response (AID 651938)
Details: Soluble FAP AM2.2 with TO1-2p fluorogen
Summary of the method: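 System: soluble purified FAP AM2.2; also added: TO1-2p fluorogen, 10× Kd; compound dosing: serial dilution series, water-diluted DMSO stocks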

Row | EC50 | Compound
1 | 2.73 µM | CN(CC(=O)N1CCN(c2ccccn2)CC1)S(=O)(=O)c1ccc(Cl)cc1
2 | 19.8 µM | Cc1ccc(S(=O)(=O)N(C)CC(=O)N2CCN(c3ccccn3)CC2)cc1
